In PubChem BioAssay:
The source made the active and inactive calls.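 Rule for the calls, unless noted: active = viability loss from added drug above about 55%, and viability with drug at most 40%, in both replicates (limit read from the data, passing the limit was not always enough); inconclusive = both conditions met in only one replicate; inactive = neither replicate meets both conditions.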

How the values were obtained:
[1] = Her2 expression decrease, cell viability multiplex – SKBR3 breast tumor cells, AlphaScreen, ATP viability, primary screen (AID 461;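 active = Her2 level under about 52% in both replicate screens, with viability over 70% of control, limit read from the data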;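 for Her2 level: lower value means less Her2 protein in the cells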;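 for viability: percent of carrier control wells set as 100% viability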); details: SKBR3 Her2 protein level, 18-24 h, measured here: SKBR3 viability, ATP luminescence, at 10 µM
[2] = biological target: Receptor tyrosine-protein kinase erbB-2 (Homo sapiens) (UniProt P04626); assay: as above; details: 18-24 h, at 10 µM, stronger effect = lower value
[3] = reduced viability of SK-BR-3 breast cancer cells – cell-based, 24 h, human, pilot screen (AID 572;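 active = viability at or below 10% of carrier control in both of two separate runs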;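 note: compound exposure lasted between 18 and 24 h rather than exactly 24 h; 100% = carrier-treated control wells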); details: SK-BR-3 viability, CellTiter-Glo luminescence, at 10 µM, stronger effect = lower value
[4] = HUVEC growth inhibition – cell-based, human, primary screen (AID 575;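 active = viability at or below 30% in both replicate assays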;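 note: 100% = median of untreated cell wells with 0.1% DMSO on each plate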); details: HUVEC proliferation, CellTiter-Glo luminescence, 72 h; at 10 µM; stronger effect = lower value
Method in brief: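 Material: primary human umbilical vein endothelial cells / Schedule: 72 h exposure, 37 °C, 5% CO2, 30 min RT equilibration / Signal: ATP-based CellTiter-Glo luminescent read / Read-out basis: percent of median DMSO-control luminescence / Control set: 32 DMSO-only cell-control wells (high), 32 MePR drug-control wells (low) per plate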

[5] = H69AR cell proliferation blockers – human, duplicate replicates, primary screen (AID 580;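 active = viability at or under a set limit in both replicates, limit being median viability minus 3 SD, cut at about 48% in these data, passing the limit was not always enough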;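 note: 100% = mean luminescence of untreated wells and 0% = no signal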); details: H69AR lung tumor cells viability, ATP luminescence, 72 h; at 10 µM; stronger effect = lower value
[6] = MRP1 drug-resistance reversers in H69AR cells – cell-based, doxorubicin co-treatment, pilot screen (AID 601); details: CellTiter-Glo, 72 h, at 10 µM; for differential viability (reversal): stronger effect = higher value
[7] = yeast transport mutant growth inhibition pilot in 384-well plates, post-Golgi transport modulator project (AID 636; in the data active = inhibition above about 31%); details: absorbance 615 nm, about 18 h, stronger effect = higher value
[8] = growth suppression of yeast trafficking mutant, preliminary HTS, modulators of trafficking downstream of Golgi apparatus project, 1536-format plate, OD 615 nm (AID 637; in the data active = inhibition above about 30%); details: yeast transport mutant growth, absorbance 615 nm, 18 h; stronger effect = higher value
[9] = H69AR cells + 2 uM doxorubicin, measured here: viability with 2 uM doxorubicin, stronger effect = lower value
[10] = H69AR cells, compound alone cytotoxicity

Chain of Receptor tyrosine-protein kinase erbB-2 (Homo sapiens) (P04626 whole entry, looked up): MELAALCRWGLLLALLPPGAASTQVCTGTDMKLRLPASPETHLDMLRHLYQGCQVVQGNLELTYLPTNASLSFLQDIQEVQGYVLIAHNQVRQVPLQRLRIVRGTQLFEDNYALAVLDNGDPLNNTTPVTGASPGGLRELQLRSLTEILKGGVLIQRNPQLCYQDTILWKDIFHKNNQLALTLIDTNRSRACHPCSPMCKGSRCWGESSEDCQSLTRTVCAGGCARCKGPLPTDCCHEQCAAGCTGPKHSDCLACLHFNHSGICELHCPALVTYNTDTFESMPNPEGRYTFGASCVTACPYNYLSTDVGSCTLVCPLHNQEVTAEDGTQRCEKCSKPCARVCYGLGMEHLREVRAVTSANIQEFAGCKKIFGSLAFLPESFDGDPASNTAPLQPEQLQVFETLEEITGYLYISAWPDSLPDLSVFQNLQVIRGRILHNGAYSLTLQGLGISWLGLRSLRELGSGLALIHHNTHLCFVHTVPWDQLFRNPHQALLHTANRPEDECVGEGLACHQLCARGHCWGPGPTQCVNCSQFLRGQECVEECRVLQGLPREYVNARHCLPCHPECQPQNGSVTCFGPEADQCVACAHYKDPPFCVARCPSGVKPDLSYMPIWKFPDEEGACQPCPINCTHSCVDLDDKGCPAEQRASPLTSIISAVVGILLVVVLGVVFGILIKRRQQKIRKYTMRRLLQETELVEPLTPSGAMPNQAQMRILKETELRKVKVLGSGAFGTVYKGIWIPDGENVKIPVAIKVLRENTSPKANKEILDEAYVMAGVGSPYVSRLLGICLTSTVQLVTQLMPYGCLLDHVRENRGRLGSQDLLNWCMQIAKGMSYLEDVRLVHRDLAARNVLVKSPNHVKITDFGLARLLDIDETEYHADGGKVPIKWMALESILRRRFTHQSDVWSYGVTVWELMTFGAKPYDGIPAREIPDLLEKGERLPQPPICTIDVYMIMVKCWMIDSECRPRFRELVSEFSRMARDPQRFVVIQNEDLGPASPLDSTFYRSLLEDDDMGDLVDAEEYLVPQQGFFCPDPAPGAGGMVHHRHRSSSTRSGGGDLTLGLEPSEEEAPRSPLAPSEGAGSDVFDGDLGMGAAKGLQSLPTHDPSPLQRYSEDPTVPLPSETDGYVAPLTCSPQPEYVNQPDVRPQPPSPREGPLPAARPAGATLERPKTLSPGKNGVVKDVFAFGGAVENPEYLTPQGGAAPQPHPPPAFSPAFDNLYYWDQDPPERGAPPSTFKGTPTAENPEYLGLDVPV

Compound	viability [1] [%]	Her2 level [2]	viability [3]	viability [4]	viability [5]	differential viability (reversal) ([6]; H69AR cells + 2 uM doxorubicin)	viability [6, 9] [%]	viability [6, 10] [%]	inhibition [7]	inhibition [8]
C/C=C/Cn1c(Br)nc2c1c(=O)[nH]c(=O)n2C	101	91% (inactive)	101% (inactive)	90.7% (inactive)	93.5% (inactive)	7.23% (inactive)	86.3	93.5	-6.53% (inactive)	0.16% (inactive)
CC(NC(=O)C1CCCN(S(=O)(=O)c2cccs2)C1)c1ccccc1 (stereo not given)	95	80.5% (inactive)	95% (inactive)	104% (inactive)	89.7% (inactive)	1.41% (inactive)	88.2	89.7	1.03% (inactive)	1.17% (inactive)
Cc1cc2ccccn2c1C(=O)c1ccncc1	114	98% (inactive)	114% (inactive)	106% (inactive)	87.9% (inactive)	9.15% (inactive)	78.8	87.9	-3.77% (inactive)	2.22% (inactive)
COc1cccc(NS(=O)(=O)c2cc(C)sc2C)c1	93.5	94% (inactive)	93.5% (inactive)	97.5% (inactive)	94.3% (inactive)	2.18% (inactive)	92.1	94.3	-2.89% (inactive)	-6.67% (inactive)
Cc1cc(C)c2c(n1)nn1c(C3CC3)cc(C(F)(F)F)nc21	106	89% (inactive)	106% (inactive)	90.7% (inactive)	92.4% (inactive)	-4.02% (inactive)	96.4	92.4	-5.41% (inactive)	2.54% (inactive)
O=C(CCN1CCc2ccccc2C1)Nc1ccc2c(c1)OCO2	88.5	94% (inactive)	88.5% (inactive)	84.4% (inactive)	87.1% (inactive)	-18.3% (inactive)	105	87.1	-4.4% (inactive)	0.81% (inactive)
Cc1cccc(C)c1OCc1nnc2c3cnn(C)c3ncn12	100	138% (inactive)	100% (inactive)	105% (inactive)	91.9% (inactive)	-2.03% (inactive)	94	91.9	-2.11% (inactive)	-4.59% (inactive)
